ChEMBL document CHEMBL4813946, “Discovery of novel 4-azaaryl-N-phenylpyrimidin-2-amine derivatives as potent and selective FLT3 inhibitors for acute myeloid leukaemia with FLT3 mutations” (Eur J Med Chem, 2021)
Activity calls are given as the source filed them. The rule behind the calls is not given here.

How the values were obtained:
U-937 [1] = experiment: Induction of apoptosis in human U937 cells assessed as early apoptotic cells at 1 x GI50 concentration incubated for 48 hrs by annexin V-FITC staining based flow cytometry (Rvb =2.78 %); assay type: functional
[2] = target: Cyclin-dependent kinase 2/cyclin E1 (Homo sapiens, UniProt P24941); experiment: Inhibition of CDK2/cyclin E (unknown origin) using histone 1 protein substrate incubated for 120 mins measured after 40 mins incubation under dark by ADP-glo based luminescence assay; assay type: protein-complex assay
Outline: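 In-house ADP-Glo assay with 2 mM DMSO stocks. Kinases were CDK1/cyclin B at 1 nM, CDK2/cyclin E1 at 10 nM and CDK7/cyclin H/MAT1 at 40 nM. Substrate was histone 1 for CDK1 and CDK2, and a RNA pol II CTD peptide for CDK7. Compound at 8–10 concentrations, 1:3 serial, final DMSO 0.5%. Reactions ran 60–120 min at room temperature, then ADP-Glo reagent 40 min in the dark, then detection reagent 40 min, read by luminescence. Ki was derived from IC50 by Cheng-Prusoff.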

[3] = target: Receptor-type tyrosine-protein kinase FLT3 (Homo sapiens, UniProt P36888, R595-E596INSEY); experiment: Inhibition of FLT3 R595_E596insEY mutant (unknown origin) incubated for 120 mins by ADP-glo based luminescence assay
Sequence of Receptor-type tyrosine-protein kinase FLT3 (P36888 whole entry, looked up, stated change not applied): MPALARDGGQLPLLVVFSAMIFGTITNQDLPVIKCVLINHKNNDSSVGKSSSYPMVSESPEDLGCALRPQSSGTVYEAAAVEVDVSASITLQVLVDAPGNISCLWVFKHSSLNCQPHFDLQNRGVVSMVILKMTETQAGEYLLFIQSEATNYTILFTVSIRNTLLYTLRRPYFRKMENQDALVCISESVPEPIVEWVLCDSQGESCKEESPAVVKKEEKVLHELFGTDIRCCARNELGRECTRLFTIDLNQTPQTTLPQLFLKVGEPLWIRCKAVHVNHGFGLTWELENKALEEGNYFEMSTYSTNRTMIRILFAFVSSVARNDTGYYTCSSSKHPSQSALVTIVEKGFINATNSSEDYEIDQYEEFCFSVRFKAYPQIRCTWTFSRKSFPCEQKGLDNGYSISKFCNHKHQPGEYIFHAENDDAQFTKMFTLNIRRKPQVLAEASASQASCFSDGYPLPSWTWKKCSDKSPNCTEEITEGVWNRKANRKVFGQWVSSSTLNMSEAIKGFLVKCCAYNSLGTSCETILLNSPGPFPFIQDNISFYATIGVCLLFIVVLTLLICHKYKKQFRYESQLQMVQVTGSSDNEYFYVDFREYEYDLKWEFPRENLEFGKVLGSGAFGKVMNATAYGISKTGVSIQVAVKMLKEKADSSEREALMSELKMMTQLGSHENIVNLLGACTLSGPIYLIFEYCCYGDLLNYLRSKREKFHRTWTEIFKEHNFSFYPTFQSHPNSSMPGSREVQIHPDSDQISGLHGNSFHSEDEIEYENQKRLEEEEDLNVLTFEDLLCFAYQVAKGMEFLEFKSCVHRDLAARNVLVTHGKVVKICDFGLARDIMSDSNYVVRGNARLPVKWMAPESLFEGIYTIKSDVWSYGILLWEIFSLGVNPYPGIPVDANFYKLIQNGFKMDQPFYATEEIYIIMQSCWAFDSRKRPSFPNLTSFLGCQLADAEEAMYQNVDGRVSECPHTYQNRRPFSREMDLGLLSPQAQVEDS

Jurkat = experiment: Antiproliferative activity against human Jurkat cells harboring FLT3 knockout gene assessed as reduction in cell viability after 72 hrs by resazurin assay; assay type: functional
Outline: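 Cells seeded and pre-incubated 24 h at 37 °C, 5% CO2, then given a five-fold dilution series of compound (from 10 mM DMSO stock) in medium, in triplicate. Resazurin added after 72 h exposure, 4 h in dark at 37 °C. Fluorescence read at 570/585 nm, normalised to DMSO vehicle. GI50 by non-linear regression; mean ± SD of at least two replicates.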

MV4-11 [4] = experiment: Induction of apoptosis in human MV4-11 cells assessed as early apoptotic cells at 5 x GI50 concentration incubated for 24 hrs by annexin V-FITC and propidium iodide staining based flow cytometry (reference value: 2.12 %); assay type: functional
MV4-11 [5] = experiment: Induction of apoptosis in human MV4-11 cells assessed as early apoptotic cells at 10 x GI50 concentration incubated for 24 hrs by annexin V-FITC and propidium iodide staining based flow cytometry (reference value: 2.12 %); assay type: functional
MV4-11 [6] = experiment: Induction of apoptosis in human MV4-11 cells assessed as early apoptotic cells at 20 x GI50 concentration incubated for 24 hrs by annexin V-FITC and propidium iodide staining based flow cytometry (reference value: 2.12 %); assay type: functional
MV4-11 [7] = experiment: Induction of apoptosis in human MV4-11 cells assessed as viable cells at 1 x GI50 concentration incubated for 48 hrs by annexin V-FITC and propidium iodide staining based flow cytometry (reference value: 91.87 %); assay type: functional
MV4-11 [8] = experiment: Induction of apoptosis in human MV4-11 cells assessed as early apoptotic cells at 5 x GI50 concentration incubated for 48 hrs by annexin V-FITC and propidium iodide staining based flow cytometry (Rvb =1.08 %); assay type: functional
MV4-11 [9] = experiment: Induction of apoptosis in human MV4-11 cells assessed as viable cells at 5 x GI50 concentration incubated for 48 hrs by annexin V-FITC and propidium iodide staining based flow cytometry (reference value: 91.87 %); assay type: functional
U-937 [10] = experiment: Induction of apoptosis in human U937 cells assessed as necrotic cells at 1 x GI50 concentration incubated for 24 hrs by annexin V-FITC and propidium iodide staining based flow cytometry (reference value: 1.10 %); assay type: functional
U-937 [11] = experiment: Induction of apoptosis in human U937 cells assessed as viable cells at 1 x GI50 concentration incubated for 24 hrs by annexin V-FITC and propidium iodide staining based flow cytometry (reference value: 86.80 %); assay type: functional
U-937 [12] = experiment: Induction of apoptosis in human U937 cells assessed as late apoptotic cells at 5 x GI50 concentration incubated for 24 hrs by annexin V-FITC and propidium iodide staining based flow cytometry (Rvb =10.30 %); assay type: functional
U-937 [13] = experiment: Induction of apoptosis in human U937 cells assessed as early apoptotic cells at 10 x GI50 concentration incubated for 24 hrs by annexin V-FITC and propidium iodide staining based flow cytometry (reference value: 1.81 %); assay type: functional
U-937 [14] = experiment: Induction of apoptosis in human U937 cells assessed as viable cells at 10 x GI50 concentration incubated for 24 hrs by annexin V-FITC and propidium iodide staining based flow cytometry (reference value: 86.80 %); assay type: functional
U-937 [15] = experiment: Induction of apoptosis in human U937 cells assessed as early apoptotic cells at 20 x GI50 concentration incubated for 24 hrs by annexin V-FITC and propidium iodide staining based flow cytometry (reference value: 1.81 %); assay type: functional
U-937 [16] = experiment: Induction of apoptosis in human U937 cells assessed as late apoptotic cells at 20 x GI50 concentration incubated for 24 hrs by annexin V-FITC and propidium iodide staining based flow cytometry (reference value: […] %); assay type: functional
[17] = target: Receptor-type tyrosine-protein kinase FLT3 (Homo sapiens) (UniProt P36888); experiment: Inhibition of FLT3-mediated signalling pathway in human MV4-11 cells assessed as inhibition of ERK phosphorylation upto 20 x GI50 concentration incubated for 6 hrs by western blot analysis; assay type: cell-based
Sequence of Receptor-type tyrosine-protein kinase FLT3 (Homo sapiens) (P36888 whole entry): as the sequence (P36888 whole entry, looked up, stated change not applied) above
Outline: (§1)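 Cells lysed in phosphate lysis buffer with protease inhibitors and protein quantified. Western blots probed phospho and total STAT5, AKT, ERK, S6RP and eIF4E, plus full-length and cleaved PARP and caspase-3, with β-actin as loading control. At least two independent experiments.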

[18] = target: Receptor-type tyrosine-protein kinase FLT3 (Homo sapiens) (UniProt P36888); experiment: Inhibition of FLT3-mediated signalling pathway in human MV4-11 cells assessed as inhibition of S6RP phosphorylation upto 20 x GI50 concentration incubated for 6 hrs by western blot analysis; assay type: cell-based; outline: as §1
[19] = target: Receptor-type tyrosine-protein kinase FLT3 (Homo sapiens) (UniProt P36888); experiment: Inhibition of FLT3-mediated signalling pathway in human MV4-11 cells assessed as inhibition of eIF4E phosphorylation upto 20 x GI50 concentration incubated for 6 hrs by western blot analysis; assay type: cell-based; outline: as §1
U-937 [20] = experiment: Induction of apoptosis in human U937 cells assessed as early apoptotic cells at 10 x GI50 concentration incubated for 48 hrs by annexin V-FITC staining based flow cytometry (reference value: 2.78 %); assay type: functional
U-937 [21] = experiment: Induction of apoptosis in human U937 cells assessed as necrotic cells at 10 x GI50 concentration incubated for 48 hrs by annexin V-FITC staining based flow cytometry (reference value: 1.16 %); assay type: functional
U-937 [22] = experiment: Induction of apoptosis in human U937 cells assessed as late apoptotic cells at 20 x GI50 concentration incubated for 48 hrs by annexin V-FITC staining based flow cytometry (reference value: 9.82 %); assay type: functional
U-937 [23] = experiment: Induction of apoptosis in human U937 cells assessed as necrotic cells at 20 x GI50 concentration incubated for 48 hrs by annexin V-FITC staining based flow cytometry (reference value: 1.16 %); assay type: functional
U-937 [24] = experiment: Induction of apoptosis in human U937 cells assessed as viable cells at 20 x GI50 concentration incubated for 48 hrs by annexin V-FITC staining based flow cytometry (reference value: 86.25%); assay type: functional
[25] = target: Receptor-type tyrosine-protein kinase FLT3 (Homo sapiens) (UniProt P36888); experiment: Inhibition of FLT3-mediated signalling pathway in human U-937 cells assessed as inhibition of S6RP phosphorylation upto 20 x GI50 concentration incubated for 6 hrs by western blot analysis; assay type: cell-based; outline: as §1

Ki [2]: > 5000 nM
Ki [3]: 77 nM
GI50 (Jurkat): > 10000 nM
inhibition [17]: Active
inhibition [18]: Active
inhibition [19]: Active
inhibition [25]: Active
Structure (SMILES): CC(=O)N1CCN(c2ccc(Nc3nccc(-c4cn(C)c5ncccc45)n3)cc2)CC1
Activity (U-937 [1]): 2.21%
Activity (MV4-11 [4]): 1.91%
Activity (MV4-11 [5]): 2.54%
Activity (MV4-11 [6]): 3.51%
Activity (MV4-11 [7]): 89.25%
Activity (MV4-11 [8]): 3.06%
Activity (MV4-11 [9]): 86.83%
Activity (U-937 [10]): 1.42%
Activity (U-937 [11]): 88.19%
Activity (U-937 [12]): 9.79%
Activity (U-937 [13]): 2.48%
Activity (U-937 [14]): 85.8%
Activity (U-937 [15]): 2.63%
Activity (U-937 [16]): 1.64%
Activity (U-937 [20]): 3.06%
Activity (U-937 [21]): 1.57%
Activity (U-937 [22]): 14.5%
Activity (U-937 [23]): 1.73%
Activity (U-937 [24]): 80.33%
